# Measured values taken from ChEMBL document CHEMBL1944580, “Synthesis of novel sulfonamide-1,2,4-triazoles, 1,3,4-thiadiazoles and 1,3,4-oxadiazoles, as potential antibacterial and antifungal agents. Biological evaluation and conformational analysis studies” (2012).
# Columns and labels:
# Aspergillus versicolor [1] = experiment: Antifungal activity against Aspergillus versicolor ATCC 11730 after 72 hrs by serial dilution method; format: functional; conditions: ATCC 11730, 72 h
# In short: (§1)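 Modified microdilution MIC. Spores were washed from malt agar cultures with sterile 0.85% saline containing 0.1% Tween 80 and adjusted to about 1.0 × 10^5 per 100 µl well in malt broth. Compounds were dissolved in DMSO (1 mg/ml). Plates incubated 72 h at 28 °C. MIC is the lowest concentration with no visible growth under a binocular microscope. Bifonazole and ketoconazole were the references.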
# Trichoderma viride [2] = experiment: Antifungal activity against Trichoderma viride IAM 5061 treated for 72 hrs followed by sub-cultivated for 5 days by serial dilution method; format: functional
# In short: (§2)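 MFC obtained after the 72 h, 28 °C malt-broth microdilution (spore inoculum about 1.0 × 10^5 per well, compounds from 1 mg/ml DMSO). 2 µl was serially subcultured into 100 µl broth per well and incubated a further 5 days at 28 °C. MFC is the lowest concentration with no visible growth, taken as 99.5% killing of the original inoculum.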
# Penicillium ochrochloron [3] = experiment: Antifungal activity against Penicillium ochrochloron ATCC 9112 after 72 hrs by serial dilution method; format: functional; conditions: ATCC 9112, 72 h; in short: as §1
# Staphylococcus aureus [4] = experiment: Antibacterial activity against Staphylococcus aureus ATCC 6538 after 24 hrs by micro dilution method; format: functional; conditions: ATCC 6538, 24 h
# In short: (§3)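 Microdilution MIC in 96-well plates. Bacterial suspensions adjusted in sterile saline to 1.0 × 10^5 CFU/ml, giving 1.0 × 10^4 cfu per well in LB broth. Compounds tested at up to 1 mg/ml. Plates incubated 24 h. MIC taken as the lowest concentration with no visible growth under a binocular microscope. OD at 655 nm was also read against a blank and the positive control. Streptomycin and ampicillin were the positive controls.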
# Pseudomonas aeruginosa [5] = experiment: Antibacterial activity against Pseudomonas aeruginosa ATCC 27853 treated for 24 hrs followed by sub-cultivated for 72 hrs by micro dilution method; format: functional
# In short: (§4)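 2 µl from each well was serially subcultured into 100 µl fresh broth per well and incubated a further 72 h. MBC is the lowest concentration with no visible growth, taken as 99.5% killing of the original inoculum. Streptomycin and ampicillin were the positive controls.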
# Talaromyces funiculosus [6] = experiment: Antifungal activity against Penicillium funiculosum ATCC 36839 after 72 hrs by serial dilution method; format: functional; conditions: ATCC 36839, 72 h; in short: as §1
# Aspergillus fumigatus [7] = experiment: Antifungal activity against Aspergillus fumigatus human isolate after 72 hrs by serial dilution method; format: functional; in short: as §1
# Aspergillus flavus [8] = experiment: Antifungal activity against Aspergillus flavus ATCC 9643 treated for 72 hrs followed by sub-cultivated for 5 days by serial dilution method; format: functional; in short: as §2
# Aspergillus niger [9] = experiment: Antifungal activity against Aspergillus niger ATCC 6275 after 72 hrs by serial dilution method; format: functional; conditions: ATCC 6275, 72 h; in short: as §1
# Micrococcus flavus [10] = experiment: Antibacterial activity against Micrococcus flavus ATCC 10240 treated for 24 hrs followed by sub-cultivated for 72 hrs by micro dilution method; format: functional; in short: as §4
# Fulvia fulva [11] = experiment: Antifungal activity against Fulvia fulva after 72 hrs by serial dilution method; format: functional; in short: as §1
# Bacillus cereus [12] = experiment: Antibacterial activity against Bacillus cereus clinical isolate treated for 24 hrs followed by sub-cultivated for 72 hrs by micro dilution method; format: functional; in short: as §4
# Aspergillus niger [13] = experiment: Antifungal activity against Aspergillus niger ATCC 6275 treated for 72 hrs followed by sub-cultivated for 5 days by serial dilution method; format: functional; in short: as §2
# Trichoderma viride [14] = experiment: Antifungal activity against Trichoderma viride IAM 5061 after 72 hrs by serial dilution method; format: functional; conditions: IAM 5061, 72 h; in short: as §1
# Penicillium ochrochloron [15] = experiment: Antifungal activity against Penicillium ochrochloron ATCC 9112 treated for 72 hrs followed by sub-cultivated for 5 days by serial dilution method; format: functional; in short: as §2
# Pseudomonas aeruginosa [16] = experiment: Antibacterial activity against Pseudomonas aeruginosa ATCC 27853 after 24 hrs by micro dilution method; format: functional; conditions: ATCC 27853, 24 h; in short: as §3
# Staphylococcus aureus [17] = experiment: Antibacterial activity against Staphylococcus aureus ATCC 6538 treated for 24 hrs followed by sub-cultivated for 72 hrs by micro dilution method; format: functional; in short: as §4
# Escherichia coli [18] = experiment: Antibacterial activity against Escherichia coli ATCC 35210 after 24 hrs by micro dilution method; format: functional; conditions: ATCC 35210, 24 h; in short: as §3
# Talaromyces funiculosus [19] = experiment: Antifungal activity against Penicillium funiculosum ATCC 36839 treated for 72 hrs followed by sub-cultivated for 5 days by serial dilution method; format: functional; in short: as §2
# Bacillus cereus [20] = experiment: Antibacterial activity against Bacillus cereus clinical isolate after 24 hrs by micro dilution method; format: functional; in short: as §3
# Fulvia fulva [21] = experiment: Antifungal activity against Fulvia fulva treated for 72 hrs followed by sub-cultivated for 5 days by serial dilution method; format: functional; in short: as §2
# Micrococcus flavus [22] = experiment: Antibacterial activity against Micrococcus flavus ATCC 10240 after 24 hrs by micro dilution method; format: functional; conditions: ATCC 10240, 24 h; in short: as §3
# Aspergillus fumigatus [23] = experiment: Antifungal activity against Aspergillus fumigatus human isolate treated for 72 hrs followed by sub-cultivated for 5 days by serial dilution method; format: functional; in short: as §2
# Enterobacter cloacae [24] = experiment: Antibacterial activity against Enterobacter cloacae human isolate after 24 hrs by micro dilution method; format: functional; in short: as §3
# Listeria monocytogenes [25] = experiment: Antibacterial activity against Listeria monocytogenes NCTC 7973 after 24 hrs by micro dilution method; format: functional; conditions: NCTC 7973, 24 h; in short: as §3
# Escherichia coli [26] = experiment: Antibacterial activity against Escherichia coli ATCC 35210 treated for 24 hrs followed by sub-cultivated for 72 hrs by micro dilution method; format: functional; in short: as §4
# Salmonella typhimurium [27] = experiment: Antibacterial activity against Salmonella Typhimurium ATCC 13311 after 24 hrs by micro dilution method; format: functional, Salmonella enterica subsp. enterica serovar Typhimurium; conditions: Salmonella enterica, ATCC 13311, 24 h; in short: as §3
# Listeria monocytogenes [28] = experiment: Antibacterial activity against Listeria monocytogenes NCTC 7973 treated for 24 hrs followed by sub-cultivated for 72 hrs by micro dilution method; format: functional; in short: as §4
# Aspergillus flavus [29] = experiment: Antifungal activity against Aspergillus flavus ATCC 9643 after 72 hrs by serial dilution method; format: functional; conditions: ATCC 9643, 72 h; in short: as §1
# Enterobacter cloacae [30] = experiment: Antibacterial activity against Enterobacter cloacae human isolate treated for 24 hrs followed by sub-cultivated for 72 hrs by micro dilution method; format: functional; in short: as §4
# Salmonella typhimurium [31] = experiment: Antibacterial activity against Salmonella Typhimurium ATCC 13311 treated for 24 hrs followed by sub-cultivated for 72 hrs by micro dilution method; format: functional, Salmonella enterica subsp. enterica serovar Typhimurium; conditions: Salmonella enterica; in short: as §4
# Aspergillus versicolor [32] = experiment: Antifungal activity against Aspergillus versicolor ATCC 11730 treated for 72 hrs followed by sub-cultivated for 5 days by serial dilution method; format: functional; in short: as §2
SMILES,MIC (Aspergillus versicolor [1]) [µM],MFC (Trichoderma viride [2]) [µM],MIC (Penicillium ochrochloron [3]) [µM],MIC (Staphylococcus aureus [4]) [µM],MBC (Pseudomonas aeruginosa [5]) [µM],MIC (Talaromyces funiculosus [6]) [µM],MIC (Aspergillus fumigatus [7]) [µM],MFC (Aspergillus flavus [8]) [µM],MIC (Aspergillus niger [9]) [µM],MBC (Micrococcus flavus [10]) [µM],MIC (Fulvia fulva [11]) [µM],MBC (Bacillus cereus [12]) [µM],MFC (Aspergillus niger [13]) [µM],MIC (Trichoderma viride [14]) [µM],MFC (Penicillium ochrochloron [15]) [µM],MIC (Pseudomonas aeruginosa [16]) [µM],MBC (Staphylococcus aureus [17]) [µM],MIC (Escherichia coli [18]) [µM],MFC (Talaromyces funiculosus [19]) [µM],MIC (Bacillus cereus [20]) [µM],further results
CCNc1nnc(Cc2cc(OC)c(OC)cc2S(=O)(=O)N(C)C)s1,260,130,130,520,260,130,130,260,130,520,70,260,260,70,260,260,520,260,260,260,MFC (Fulvia fulva [21]): 70 µM; MIC (Micrococcus flavus [22]): 260 µM; MFC (Aspergillus fumigatus [23]): 260 µM; MIC (Enterobacter cloacae [24]): 520 µM; MIC (Listeria monocytogenes [25]): 520 µM; MBC (Escherichia coli [26]): 260 µM; MIC (Salmonella typhimurium [27]): 260 µM; MBC (Listeria monocytogenes [28]): 520 µM; MIC (Aspergillus flavus [29]): 130 µM; MBC (Enterobacter cloacae [30]): 520 µM; MBC (Salmonella typhimurium [31]): 260 µM; MFC (Aspergillus versicolor [32]): 520 µM
CCCNc1nnc(Cc2cc(OC)c(OC)cc2S(=O)(=O)N(C)C)s1,250,130,130,500,500,130,130,250,60,500,60,500,130,60,250,500,500,250,250,250,MFC (Fulvia fulva [21]): 130 µM; MIC (Micrococcus flavus [22]): 250 µM; MFC (Aspergillus fumigatus [23]): 250 µM; MIC (Enterobacter cloacae [24]): 500 µM; MIC (Listeria monocytogenes [25]): 500 µM; MBC (Escherichia coli [26]): 250 µM; MIC (Salmonella typhimurium [27]): 250 µM; MBC (Listeria monocytogenes [28]): 500 µM; MIC (Aspergillus flavus [29]): 130 µM; MBC (Enterobacter cloacae [30]): 500 µM; MBC (Salmonella typhimurium [31]): 500 µM; MFC (Aspergillus versicolor [32]): 500 µM
COc1cc(Cc2nnc(NC(C)C)s2)c(S(=O)(=O)N(C)C)cc1OC,250,250,500,380,380,250,130,750,250,380,130,500,750,130,750,250,460,380,500,250,MFC (Fulvia fulva [21]): 250 µM; MIC (Micrococcus flavus [22]): 380 µM; MFC (Aspergillus fumigatus [23]): 250 µM; MIC (Enterobacter cloacae [24]): 460 µM; MIC (Listeria monocytogenes [25]): 380 µM; MBC (Escherichia coli [26]): 460 µM; MIC (Salmonella typhimurium [27]): 250 µM; MBC (Listeria monocytogenes [28]): 460 µM; MIC (Aspergillus flavus [29]): 250 µM; MBC (Enterobacter cloacae [30]): 460 µM; MBC (Salmonella typhimurium [31]): 500 µM; MFC (Aspergillus versicolor [32]): 750 µM
CCCCNc1nnc(Cc2cc(OC)c(OC)cc2S(=O)(=O)N(C)C)s1,120,120,120,480,480,120,120,240,60,480,60,240,120,60,240,480,480,480,240,240,MFC (Fulvia fulva [21]): 120 µM; MIC (Micrococcus flavus [22]): 240 µM; MFC (Aspergillus fumigatus [23]): 240 µM; MIC (Enterobacter cloacae [24]): 240 µM; MIC (Listeria monocytogenes [25]): 240 µM; MBC (Escherichia coli [26]): 480 µM; MIC (Salmonella typhimurium [27]): 240 µM; MBC (Listeria monocytogenes [28]): 480 µM; MIC (Aspergillus flavus [29]): 120 µM; MBC (Enterobacter cloacae [30]): 240 µM; MBC (Salmonella typhimurium [31]): 240 µM; MFC (Aspergillus versicolor [32]): 240 µM
CNc1nnc(Cc2cc(OC)c(OC)cc2S(=O)(=O)N(C)C)o1,140,140,140,280,560,140,140,450,140,840,280,280,450,30,450,420,280,280,280,280,MFC (Fulvia fulva [21]): 450 µM; MIC (Micrococcus flavus [22]): 560 µM; MFC (Aspergillus fumigatus [23]): 280 µM; MIC (Enterobacter cloacae [24]): 700 µM; MIC (Listeria monocytogenes [25]): 420 µM; MBC (Escherichia coli [26]): 420 µM; MIC (Salmonella typhimurium [27]): 420 µM; MBC (Listeria monocytogenes [28]): 420 µM; MIC (Aspergillus flavus [29]): 140 µM; MBC (Enterobacter cloacae [30]): 840 µM; MBC (Salmonella typhimurium [31]): 420 µM; MFC (Aspergillus versicolor [32]): 450 µM
